According to ChEMBL document CHEMBL4477200, “Design, Synthesis, and Preclinical Evaluation of 4-Substituted-5-methyl-furo[2,3-d]pyrimidines as Microtubule Targeting Agents That Are Effective against Multidrug Resistant Cancer Cells” (J Med Chem, 2016):
The source made the active and inactive calls. No cut-off for these calls is given here.

What was measured:
HeLa [1] = experiment: Cell cycle arrest in human HeLa cells assessed as accumulation at G2/M phase at 5 times IC50 after 18 hrs by flow cytometry (reference value: 17.11 +/- 1.09%); assay type: functional
HL-60(TB) = experiment: Cytotoxicity against human HL-60(TB) cells assessed as growth inhibition after 48 hrs by SRB assay; assay type: functional; details: HL-60, 48 h
K562 = experiment: Cytotoxicity against human K562 cells assessed as growth inhibition after 48 hrs by SRB assay; assay type: functional; details: K562, 48 h
NCI-H226 = experiment: Cytotoxicity against human NCI-H226 cells assessed as growth inhibition after 48 hrs by SRB assay; assay type: functional; details: NCI-H226, 48 h
NCI-H23 = experiment: Cytotoxicity against human NCI-H23 cells assessed as growth inhibition after 48 hrs by SRB assay; assay type: functional; details: NCI-H23, 48 h
NCI-H460 = experiment: Cytotoxicity against human NCI-H460 cells assessed as growth inhibition after 48 hrs by SRB assay; assay type: functional; details: NCI-H460, 48 h
NCI-H522 = experiment: Cytotoxicity against human NCI-H522 cells assessed as growth inhibition after 48 hrs by SRB assay; assay type: functional; details: NCI-H522, 48 h
HCT-15 = experiment: Cytotoxicity against human HCT15 cells assessed as growth inhibition after 48 hrs by SRB assay; assay type: functional; details: HCT-15, 48 h
HT-29 = experiment: Cytotoxicity against human HT-29 cells assessed as growth inhibition after 48 hrs by SRB assay; assay type: functional; details: HT-29, 48 h
SW-620 = experiment: Cytotoxicity against human SW620 cells assessed as growth inhibition after 48 hrs by SRB assay; assay type: functional; details: SW-620, 48 h
SF-295 = experiment: Cytotoxicity against human SF295 cells assessed as growth inhibition after 48 hrs by SRB assay; assay type: functional; details: SF-295, 48 h
U-251 = experiment: Cytotoxicity against human U251 cells assessed as growth inhibition after 48 hrs by SRB assay; assay type: functional; details: U-251, 48 h
LOX IMVI = experiment: Cytotoxicity against human LOXIMVI cells assessed as growth inhibition after 48 hrs by SRB assay; assay type: functional
SK-MEL-28 = experiment: Cytotoxicity against human SK-MEL-28 cells assessed as growth inhibition after 48 hrs by SRB assay; assay type: functional; details: SK-MEL-28, 48 h
SK-MEL-5 = experiment: Cytotoxicity against human SK-MEL-5 cells assessed as growth inhibition after 48 hrs by SRB assay; assay type: functional; details: SK-MEL-5, 48 h
UACC-62 = experiment: Cytotoxicity against human UACC62 cells assessed as growth inhibition after 48 hrs by SRB assay; assay type: functional; details: UACC-62, 48 h
IGROV-1 = experiment: Cytotoxicity against human IGROV1 cells assessed as growth inhibition after 48 hrs by SRB assay; assay type: functional; details: IGROV-1, 48 h
OVCAR-5 = experiment: Cytotoxicity against human OVCAR5 cells assessed as growth inhibition after 48 hrs by SRB assay; assay type: functional; details: OVCAR-5, 48 h
SK-OV-3 [2] = experiment: Cytotoxicity against human SKOV3 cells assessed as growth inhibition after 48 hrs by SRB assay; assay type: functional, cell-based; details: SK-OV-3, 48 h
How it was run: (§1)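 SRB assay; IC50 is the mean of three independent experiments, each run in triplicate. Cells were kept at 37 °C under 5% CO2. HeLa and SK-OV-3 lines (parental and MDR1-M6/6) were grown in Basal Medium Eagle with 10% FBS, 1% GlutaMAX and 50 µg/mL gentamycin. HeLa WTβIII was grown in DMEM with 10% FBS.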

RXF 393 = experiment: Cytotoxicity against human RXF393 cells assessed as growth inhibition after 48 hrs by SRB assay; assay type: functional; details: RXF 393, 48 h
SN12C = experiment: Cytotoxicity against human SN12C cells assessed as growth inhibition after 48 hrs by SRB assay; assay type: functional
TK-10 = experiment: Cytotoxicity against human TK10 cells assessed as growth inhibition after 48 hrs by SRB assay; assay type: functional; details: TK-10, 48 h
MCF7 = experiment: Cytotoxicity against human MCF7 cells assessed as growth inhibition after 48 hrs by SRB assay; assay type: functional; details: MCF7, 48 h
MDA-MB-231 = experiment: Cytotoxicity against human MDA-MB-231 cells assessed as growth inhibition after 48 hrs by SRB assay; assay type: functional; details: MDA-MB-231, 48 h
Hs-578T = experiment: Cytotoxicity against human Hs 578T cells assessed as growth inhibition after 48 hrs by SRB assay; assay type: functional
BT-549 = experiment: Cytotoxicity against human BT549 cells assessed as growth inhibition after 48 hrs by SRB assay; assay type: functional; details: BT-549, 48 h
MDA-MB-468 = experiment: Cytotoxicity against human MDA-MB-468 cells assessed as growth inhibition after 48 hrs by SRB assay; assay type: functional; details: MDA-MB-468, 48 h
SK-OV-3 [3] = experiment: Antiproliferative activity against multidrug resistant human SKOV3 cells expressing MDR1-M6/6 after 48 hrs by SRB assay; assay type: functional, cell-based; details: SK-OV-3, 48 h; how it was run: as §1
HeLa [4] = experiment: Relative ratio of IC50 for human HeLa cells expressing wild type beta3 tubulin to IC50 for human HeLa cells; assay type: functional
[5] = test system: Tubulin (Rattus norvegicus); experiment: Induction of microtubule depolymerization in rat A10 cells at 2 times EC50 incubated for 18 hrs by indirect immunofluorescence analysis
MDA-MB-435 = experiment: Antitumor activity against human MDA-MB-435 cells xenografted in nude mouse assessed as tumor growth inhibition at 60 mg/kg, ip dosed on day 0 to 2 and 50 mg/kg, ip on day 8 relative to control

Question: Which results are given for `COc1ccc(N(C)c2ncnc3occ(C)c23)cc1`?
Answer: Activity (HeLa [1]): 66.99%; GI50 (HL-60(TB)): < 10 nM; GI50 (K562): < 10 nM; GI50 (NCI-H226): < 10 nM; GI50 (NCI-H23): < 10 nM; GI50 (NCI-H460): < 10 nM; GI50 (NCI-H522): < 10 nM; GI50 (HCT-15): < 10 nM; GI50 (HT-29): < 10 nM; GI50 (SW-620): < 10 nM; GI50 (SF-295): < 10 nM; GI50 (U-251): < 10 nM; GI50 (LOX IMVI): < 10 nM; GI50 (SK-MEL-28): < 10 nM; GI50 (SK-MEL-5): < 10 nM; GI50 (UACC-62): 29.6 nM; GI50 (IGROV-1): < 10 nM; GI50 (OVCAR-5): 12.8 nM; GI50 (SK-OV-3 [2]): < 10 nM; IC50 (SK-OV-3 [2]): 7.7 nM; GI50 (RXF 393): < 10 nM; GI50 (SN12C): < 10 nM; GI50 (TK-10): 75.3 nM; GI50 (MCF7): < 10 nM; GI50 (MDA-MB-231): < 10 nM; GI50 (Hs-578T): < 10 nM; GI50 (BT-549): 59.6 nM; GI50 (MDA-MB-468): < 10 nM; IC50 (SK-OV-3 [3]): 8.4 nM; Ratio IC50 (HeLa [4]): 0.9; Activity [5]: Active; TGI (MDA-MB-435): Active
